Hits are enriched below; roughly 1.2% of the tested compounds scored in any of these assays.
MsrA inhibitor: inhibitors of bovine MsrA. inhibition, % at 15.5 µM. purified bovine MsrA, absorbance read-out. 0.75% of 360,000 active; in the data active means inhibition above about 4.5%;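 further: 0% = vehicle wells with enzyme and 100% = reference inhibitor wells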
Bfl-1 A1 inh: inhibitors of the anti-apoptotic protein A1, read as caspase activation. MEF A1-2A-BIM cells, Caspase-Glo 3/7 luminescence, 3 h; percent of clofoctol response, vehicle zero. caspase activation, % (test concentration not listed). 0.066% of 330,000 active;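 active means over half of replicate activation scores above 10%, or exactly half above 10 with the replicate mean above 10; inconclusive means replicate mean below 10 yet half the replicates above 10; inactive means over half of replicates below 10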
bovine MsrA act: activates bovine MsrA enzyme; purified bovine MsrA, absorbance read-out; activation, % at 10.6 µM; 0.3% of 360,000 active; in the data active means activation above about 7.5%;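 further: 0% = vehicle and 100% = reference activator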
proCasp3 act: activates human procaspase-3; P42574; recombinant procaspase-3 D3A, Ac-DEVD-pNA absorbance 405 nm; activation, % at 8.5 µM; 0.11% of 330,000 active; AID 463141;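 active means activation above the mean of all tested compounds plus 3 SD, cut at about 21% in these data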;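 further: 0% = DMSO alone and 100% = DMSO wells spiked with extra 5 µM PC-3 D3A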
Target sequence (P42574 whole entry D9A/D28A/D175A): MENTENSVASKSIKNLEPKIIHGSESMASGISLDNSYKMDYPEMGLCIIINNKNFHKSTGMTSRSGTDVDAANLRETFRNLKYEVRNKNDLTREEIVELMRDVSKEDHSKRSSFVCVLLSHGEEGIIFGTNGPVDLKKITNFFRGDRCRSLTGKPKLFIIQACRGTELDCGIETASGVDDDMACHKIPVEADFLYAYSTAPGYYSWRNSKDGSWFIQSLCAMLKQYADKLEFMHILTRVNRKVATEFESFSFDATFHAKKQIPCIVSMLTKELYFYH
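Assay system: Autoprocessing-dead procaspase-3 D3A mutant enzyme; also added: Ac-DEVD-pNA; doses: one concentration, 8.5 µM nominal, 0.8% DMSO; times: 1 h compound preincubation, 2 h substrate hydrolysis at 25 °C; technique: 405 nm absorbance of p-nitroaniline, reads at 0 and 120 min; measure: % activation between DMSO and enzyme-spiked controls; repeats: single replicate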
procasp7 counter: counter-screen for procaspase-3 activators: activators of human procaspase-7; P55210; recombinant procaspase-7, Ac-DEVD-pNA absorbance 405 nm; D23A/D198A/D206A triple mutant, cannot self-cleave; scale: DMSO 0, 5 µM enzyme 100; activation, % at 8.5 µM; 0.093% of 330,000 active; AID 463210;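 active means percent activation above the screen-wide mean plus 3 SD, cut at about 25% in these data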
Target sequence (P55210 whole entry D23A/D198A/D206A): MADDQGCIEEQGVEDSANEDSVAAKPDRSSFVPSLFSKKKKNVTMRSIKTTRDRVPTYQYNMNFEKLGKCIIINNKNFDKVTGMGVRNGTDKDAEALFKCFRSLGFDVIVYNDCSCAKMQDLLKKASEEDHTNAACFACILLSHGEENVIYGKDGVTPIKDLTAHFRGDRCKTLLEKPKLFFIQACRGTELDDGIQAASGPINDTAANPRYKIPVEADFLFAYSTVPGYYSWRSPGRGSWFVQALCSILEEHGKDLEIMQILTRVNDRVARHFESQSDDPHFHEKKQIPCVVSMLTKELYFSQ
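buffer or medium = Zinc-free HEPES/NaCl buffer, pH 7.4 | material = Procaspase-7 triple mutant (PC-7 D3A) | input = 2 µM procaspase-7 mutant as dispensed | signal = Epi-absorbance of released pNA at 405 nm, two timepoints | timing = 1 h preincubation, 2 h reaction | replicates = singlicate compound testing | evaluation = % activation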
MsrA act confirm: confirmation of bovine methionine sulfoxide reductase A activators | shares compounds with bovine MsrA act | purified bovine MsrA, absorbance read-out | activation, % at 10.6 µM | 12% of 1,000 active; in the data active means activation above about 4%;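 further: enzyme coupled to thioredoxin and thioredoxin reductase with NADPH; 0% = vehicle wells and 100% = reference activator wells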
* = called active by the depositor; ? = inconclusive; · = no result given.

SMILES | MsrA inhibitor | Bfl-1 A1 inh | bovine MsrA act | proCasp3 act | procasp7 counter | MsrA act confirm
CN(C(=O)c1ccc(NC(=O)Cc2cccc(NC(=O)C3CCCN(C(=O)C4CC4)C3)c2)cc1)C1CCCC1 (configuration not stated) | -1 | -2 | 8.3* | -2 | 9 | -1
O=C(O)c1ccccc1C(=O)Nc1n[nH]c(=S)s1 | 1 | -1 | 8.7* | -18 | -29 | 2
O=C(NC(=S)NCCN1CCOCC1)c1ccccc1Cl | 0 | 0 | -13 | 5 | 0 | ·
CC[C@]1(C(=O)OC)[C@H]2C(=O)N(Cc3ccccc3)C(=O)[C@H]2[C@H]2CN(C)C(=NC)N21 | · | · | -4 | 2 | -3 | ·
O=C1C(Cl)=C(NCc2ccco2)C(=O)c2ccccc21 | 1 | · | 14* | · | · | 11*
O=C(O)c1ccccc1NS(=O)(=O)c1cccc(-n2sc3ccccc3c2=O)c1 | 1 | -1 | 7.7* | -24 | -21 | 3
O=C(Nc1ccc2c(c1)OCCO2)NC12CC3CC(CC(C3)C1)C2 | 0 | 1 | 9.1* | -5 | -3 | 1
CC1CC(C)CN(CCCNC(=O)CCNC(=O)Cn2ccc3ccccc3c2=O)C1 (configuration not stated) | 0 | 1 | 7.7* | 0 | 12 | 0
Nc1ccc2c(c1)C(=O)C(=O)c1ccccc1-2 | 1 | 0 | 40* | -18 | -15 | 29*
COc1ccc(/C=C/C(=O)N2CCC(C(N)=O)CC2)cc1S(=O)(=O)N1CCOCC1 | 0 | 0 | -3 | 1 | -2 | ·
Cc1ccc(Sc2ncccc2C(=O)NCc2cc([N+](=O)[O-])ccc2O)cc1C | -1 | 4 | -2 | · | · | ·
CC1=C(C(=O)Nc2cc(C)ccc2C)C(c2cccs2)NC(=S)N1 (configuration not stated) | 1 | 1 | 8.2* | 2 | 0 | -1
O=C(C1CCN(S(=O)(=O)c2ccccc2F)CC1)N1CCc2ccccc21 | -2 | 0 | 8.8* | 2 | -7 | -1
CN1/C(=C\C(=S)Nc2ccccc2)C(C)(C)c2ccccc21 | 0 | 1 | 9.0* | -1 | -14 | -4
COC(=O)CCS(=O)(=O)c1cc(Cl)ccc1Cl | 1 | 2 | 8.3* | 3 | 3 | 0
CCOC(=O)C(=O)N(C)c1c(CC)nc2c(OCc3cccc(Cl)c3)cccn12 | 0 | · | 2 | · | · | ·
Cc1cc(C(F)(F)F)n2nc(C)c(-c3ccc(Cl)cc3)c2n1 | -1 | 1 | 16* | 3 | 1 | 0
COc1ccc(N(CC(=O)N/N=C/c2ccccc2F)S(=O)(=O)c2ccccc2)cc1 | 1 | 0 | 4 | 10 | 12 | ·
C=CCN(c1ccccc1)S(=O)(=O)c1cccc(C(=O)OCC(=O)NCCOC)c1 | -1 | 0 | -3 | -6 | -5 | ·
COc1ccc(-c2cc(=O)oc(-c3cccc(C)c3)n2)cc1 | 0 | -1 | 12* | 3 | 4 | -3
NC(=O)c1cc(S(=O)(=O)N2CCCC2)ccc1OCCOc1ccccc1F | -1 | · | 11* | · | · | -2
CCOC(=O)c1cccc(NC(=O)c2cnc3ccccc3n2)c1 | -1 | 0 | 13* | 8 | -1 | -1
CN(CCO)C(=O)c1nc[nH]c1C(=O)N1CCN(c2ccccc2)CC1 | -1 | · | · | · | · | ·
COC(=O)/C=C1\OCc2cc(OC)c(OC)cc21 | 3 | · | · | · | · | ·
CC(=O)c1cccc(NC(=O)c2c(-c3c(F)cccc3Cl)noc2C)c1 | 1 | 0 | -9 | 3 | -1 | ·
SMILES | MsrA inhibitor | Bfl-1 A1 inh | bovine MsrA act | proCasp3 act | procasp7 counter | MsrA act confirm
Nc1ccc(S(=O)(=O)c2ccc(N)nc2)cc1 | 0 | · | 7.7* | · | · | 1
CCOc1ccc(/C=C/C(=O)Nc2ccc(C(N)=O)cc2)cc1OC | 2 | 0 | -7 | -1 | 4 | ·
Cn1nnnc1SCC(=O)N1CCc2ccccc21 | 0 | 1 | 17* | 1 | -6 | -3
CCCCc1c(-c2ccccc2OC)ncn1Cc1ccc(OC)c(Cl)c1 | 0 | · | · | · | · | ·
C=CCN1C[C@H](COC(=O)c2ccc(C)c(C)c2)Oc2cccc(F)c2S1(=O)=O | 1 | · | · | · | · | ·
COC(=O)CC#C[C@@H](C)[C@H](NS(=O)(=O)c1ccc(C)cc1)C(C)(C)C | 1 | · | · | · | · | ·
CCOC(=O)N(C)c1c(CC)nc2c(OCc3cccc(Cl)c3)cccn12 | 1 | · | 9.2* | · | · | -3
COC(=O)[C@]12C[C@H](CC(=O)NCc3cccs3)C(=O)N(CCc3ccc(OC)c(OC)c3)C1=C[C@H](C(C)(C)C)O[C@@H]2C | 0 | · | · | · | · | ·
Cc1nnc(N/N=C/c2cccc(C(F)(F)F)c2)n1N | -1 | 0 | 13* | -6 | -15 | 1
CS(=O)(=O)Nc1ccc(C(=O)NCCSCc2ccccc2)cc1 | 2 | 0 | 2 | -3 | 4 | ·
CCCCc1c(-c2ccccc2OC)ncn1Cc1ccc(Br)cc1 | 1 | · | · | · | · | ·
CC(C)(C)CCN1CCC(CN2CCNC(=O)C2=O)CC1 | 0 | · | -1 | · | · | ·
CCCN(CCC)Cc1c(C(=O)N/N=C/c2ccc(C)o2)nnn1-c1nonc1N | 1 | 1 | -2 | 11 | 0 | ·
Cc1ccc(/C=C/C(=O)OCC(=O)NCc2ccccc2)o1 | 4 | · | -6 | · | · | ·
Cc1nc([N+](=O)[O-])cn1CC(Cl)Cn1cc([N+](=O)[O-])nc1C | 2 | · | · | · | · | ·
N#Cc1ccc2sn(-c3ccccc3)c(=O)c2c1 | 1 | · | 12* | · | · | 8.9*
CSc1ccc(Cn2c(C)c(C(=O)NCc3ccc(F)cc3)sc2=O)cc1 | 2 | · | -1 | · | · | ·
CN(C)c1ccc(/C=N/NC(=O)c2cccc(C(=O)N/N=C/c3ccc(N(C)C)cc3)n2)cc1 | -1 | 0 | -3 | -1 | -5 | ·
Cc1onc(-c2ccccc2)c1C(=O)N/N=C/c1ccc([N+](=O)[O-])c(O)c1 | 1 | 3 | -3 | -1 | -4 | ·
O=[N+]([O-])c1ccc(N/N=C/c2cn(Cc3ccc(F)cc3)c3ccccc23)nc1 | -1 | 1 | 17* | 1 | 2 | 0
CN(C)S(=O)(=O)n1cc(/C=C(\NC(=O)c2ccccc2F)C(=O)NCCN2CCOCC2)c2ccccc21 | 1 | · | -6 | · | · | ·
CC1(C)NC(=O)N(c2ccccc2Cl)C1(C)NO (configuration not stated) | 0 | 1 | 11* | -5 | 2 | -3
S=c1[nH]nc(Cc2ccccc2)n1Cc1ccco1 | -1 | 0 | 7.7* | -3 | -5 | 0
CC(=O)OC[C@]12CC[C@H]3[C@@](C)(CC[C@H]4C(C)(C)CCC[C@]34C)[C@@H]1C[C@@H](C1=CC(=O)O[C@@H]1OC(C)=O)O2 | · | ? | · | 1 | 6 | ·
CCOC(=O)C(=O)N(C)c1c(CC)nc2c(OCCC3CCCCC3)cccn12 | 0 | · | 8.2* | · | · | 1
CCCN=C(C)C1=C(O)c2ccccc2C1=O | 4 | 0 | -1 | 0 | 0 | ·
CCN(CC)S(=O)(=O)c1ccc(NC(=O)CNC2CCCCC2)cc1 | -1 | 1 | 8.4* | 4 | -7 | -1

Bioassay records as filed in PubChem BioAssay.
